The values below come from ChEMBL document CHEMBL2150978, “Phosphorodiamidates as a promising new phosphate prodrug motif for antiviral drug discovery: application to anti-HCV agents” (J Med Chem, 2011).

In general, Tmax refers to the time at which the peak concentration occurs. As usually defined, the Cmax is the highest concentration seen after dosing. As usually defined, the CC50 is the concentration giving 50% cytotoxicity. What is called EC50 is the concentration at which the effect is half-maximal. The EC90 is the point of the concentration-response curve where the effect stands at 90%.

The test system of data set [1] is Liver. The experiment in a line: Tmax in Sprague-Dawley rat liver assessed as 2'-C-methyl guanosine triphosphate level at 10 mg/kg, po up to 24 hrs by LC-MS/Ms analysis. It is filed as ADME, organism-based. Also noted: dose 10 mg/kg, route oral. Particulars: in vivo; call rule not given here. The method, boiled down:
(§1)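 Male Sprague-Dawley rats dosed orally by gavage at 10 mg/kg in 95% Capmul MCM/5% Tween 80. Livers collected terminally at eight time points up to 24 h and snap-frozen in liquid nitrogen. Liver 2′-C-methylguanosine triphosphate quantified by LC-MS/MS, linear over 100−4000 ng per gram of tissue (r² ≥ 0.99, ≥85% accuracy, ≤2% CV).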

A short description of data set [2]: Stability of the compound in triethylammonium bicarbonate buffer assessed as compound decomposition at pH 11 incubated for 17 hrs at 37 degC by [31P] NMR spectroscopy. Particulars: pH 11, 17 h. It is filed as physicochemical. Summed up: (§2)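 Base stability tested at pH 8.5 and at pH 11, both at 37 °C, followed by ³¹P NMR, with pH 11 samples followed to 17 h. Half-life estimated assuming first-order decay.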

The subject of data set [3] is Liver. In words: AUC (0 to t) in Sprague-Dawley rat liver assessed as 2'-C-methyl guanosine triphosphate level at 10 mg/kg, po up to 24 hrs by LC-MS/Ms analysis. Conditions: in vivo. Also noted: dose 10 mg/kg, route oral. It is filed as ADME, organism-based. Summed up: as §1
Data set [4] can be described thus: Stability in phosphate buffer at pH 7 after 14 hrs by [31P] NMR spectroscopy. It is filed as physicochemical. Particulars: pH 7, 14 h.
Data set [5] can be described thus: Stability of the compound in triethylammonium bicarbonate buffer assessed as compound decomposition at pH 8.5 incubated at 37 degC by [31P] NMR spectroscopy. It is filed as physicochemical. Summed up:
as §2

The subject of data set [6] is Serum. The experiment in a line: Stability in human serum incubated for 12 hrs by [31P] NMR spectroscopy. It is filed as ADME, cell-free.
For data set [7], the system named is Liver. In words: Cmax in Sprague-Dawley rat liver assessed as 2'-C-methyl guanosine triphosphate level at 10 mg/kg, po up to 24 hrs by LC-MS/Ms analysis. It is filed as ADME, organism-based. Details: dose 10 mg/kg, route oral. Particulars: in vivo. Summed up:
as §1

A short description of data set [8]: Stability of the compound in triethylammonium bicarbonate buffer assessed as compound decomposition at pH 11 incubated at 37 degC by [31P] NMR spectroscopy. It counts as physicochemical. Summed up:
as §2

In data set [9] the test system is Liver. In words: Clast in Sprague-Dawley rat liver assessed as 2'-C-methyl guanosine triphosphate level at 10 mg/kg, po up to 24 hrs by LC-MS/Ms analysis. It is filed as ADME, organism-based. Details: dose 10 mg/kg, route oral. Conditions: in vivo. Summed up:
as §1

A short description of data set [10]: Stability in citric acid-HCl buffer at pH 2 incubated for 14 hrs at 37 or 47 degC by [31P] NMR spectroscopy. Conditions: pH 2, 14 h. It counts as physicochemical. Summed up: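 Compound in citric acid−HCl buffer pH 2, held at 37 or 47 °C and monitored by ³¹P NMR over 14 h.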
Data set [11] in a line: Drug metabolism in acetone-d6 and TRIZMA buffer at pH 7.4 assessed as (S)-2-((((2R,3R,4R,5R)-5-(2-amino-6-methoxy-9H-purin-9-yl)-3,4-dihydroxy-4-methyltetrahydrofuran-2-yl)methoxy)oxidophosphorylamino)propanoate level at 6.95 ppm at pH 7.4 after 1 hr by 31P NMR in presence of carboxypeptidase Y. It is filed as physicochemical. Conditions: pH 7.4, 1 h. Summed up:
(§3)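 Compound (about 5 mg) in 200 μL acetone-d₆ plus 400 μL Trizma buffer pH 7.4. Baseline ³¹P NMR recorded, then 0.3−0.5 mg carboxypeptidase Y in 200 μL Trizma pH 7.4 added. Processing followed by ³¹P NMR kinetics. A buffer phosphate impurity peak stays constant throughout.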

A short description of data set [12]: Selectivity index, ratio of CC50 for human HuH7 cells to EC50 for Hepatitis C virus subtype 1b Con1. It counts as toxicity, cell-based, Huh-7. Particulars: read-out: Ratio CC50/EC50. The method, boiled down: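 Huh7 cells carrying a stable bicistronic subgenomic genotype 1b (Con1) HCV replicon with Renilla luciferase reporter, 2 × 10⁴ cells per well. Four-fold serial dilutions, 3 days at 37 °C, 5% CO₂. Replicon inhibition read by luciferase luminescence (RLU) and cytotoxicity by CellTiter-Glo in the same cell line. SI taken as CC50/EC50.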

The nature of data set [13]: Cytotoxicity against human HuH7 cells after 3 days. It is filed as cell-based, Huh-7. Summed up:
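Huh7 replicon cells seeded at 2 × 10⁴ per well one day before dosing. Four-fold serial dilutions in growth medium, no-drug controls on each plate. Incubated 3 days at 37 °C, 5% CO₂. Viability read by CellTiter-Glo luminescence after 20 min with reagent.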

Data set [14] is described as follows: Drug metabolism in acetone-d6 and TRIZMA buffer at pH 7.4 assessed as (S)-2-((((2R,3R,4R,5R)-5-(2-amino-6-methoxy-9H-purin-9-yl)-3,4-dihydroxy-4-methyltetrahydrofuran-2-yl)methoxy)oxidophosphorylamino)propanoate level at 6.94 ppm at pH 7.4 after 1 hr by 31P NMR in presence of carboxypeptidase Y. It counts as physicochemical. Conditions: pH 7.4, 1 h. The method, boiled down: as §3

Data set [15] is described as follows: Stability in phosphate buffer assessed as compound decomposition by HPLC. It is filed as physicochemical.
Data set [16] deals with Hepatitis C virus. In words: Antiviral activity against Hepatitis C virus subtype 1b Con1 infected in human Huh7 cells assessed as inhibition of HCV replicon-encoded Renilla luciferase reporter activity after 72 hrs by HCV replicon assay. It counts as functional, organism-based, Hepacivirus hominis. Particulars: Con1, Huh-7, 72 h. Summed up:
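Huh7 cells stably carrying a bicistronic subgenomic genotype 1b (Con1) replicon with Renilla luciferase reporter, seeded at 2 × 10⁴ cells/well the day before. Four-fold serial dilutions in growth medium, no-drug controls on each plate; 3 days at 37 °C, 5% CO₂. Luciferase reagent 20 min, then luminescence (RLU) read; EC₅₀ derived.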
Background: In antiviral work, replicon cells carry a viral genome segment that copies itself.

In the case of `COc1nc(N)nc2c1ncn2[C@@H]1O[C@H](COP(=O)(N[C@@H](C)C(=O)OCC(C)(C)C)N[C@@H](C)C(=O)OCC(C)(C)C)[C@@H](O)[C@@]1(C)O` (mixture of isomers), the Tmax in data set [1] was 8 h. The Stability entry in data set [2], in data set [4], in data set [5], in [6], in [8] and in [10] was “Stable” each time. Moreover, the Stability entry in data set [15] is “Stable”. Also, the AUCt in data set [3] worked out at 25147 ng·h/g. The maximum concentration (Cmax) in [7] is reported as 1580 ng/g. Besides, the Clast in data set [9] is on record as 800 ng/g. Moreover, the Drug metabolism entry in [11] and in data set [14] was “Active” each time. The selectivity ratio in [12] is greater than 1600. Further, the CC50 at 72 h in [13] was greater than 100 µM. For the same compound, the EC50 in data set [16] turned out to be 0.06 µM. The EC90 in data set [16] amounted to 0.2 µM.
As for `CC[C@H](C)[C@H](NP(=O)(N[C@H](C(=O)OC1CCCCC1)[C@@H](C)CC)OC[C@H]1O[C@@H](n2cnc3c(OC)nc(N)nc32)[C@](C)(O)[C@@H]1O)C(=O)OC1CCCCC1` (mixture of isomers), in [12], the selectivity ratio was 4. This compound returned a CC50 at 72 h in [13] of 14 µM. In addition, in data set [16], the EC50 was 4 µM and the EC90 turned out to be 7.1 µM.
